Experimental data reported in ChEMBL document CHEMBL3596118, “Synthesis and antiproliferative activity of imidazo[1,2-a]pyrimidine Mannich bases” (2015).

What was measured:
Assay type in all cases: functional
[1] = test system: MDA-MB-231; assay: Growth inhibition of human MDA-MB-231 cells after 48 hrs by SRB assay; conditions: MDA-MB-231, 48 h
How it was run: (§1)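 Cells grown in DMEM with 10% FBS, 5% CO2, 37 0C; seeded at densities set by doubling time, incubated 24 hrs, then exposed continuously 48 hrs to 0.01, 0.1, 1, 10, 100 µM; DMSO-treated cells as negative control. Fixed with cold 10% TCA (4 0C, 1 hr), stained 0.057% SRB 30 min, dye dissolved in 10 mM Tris, OD 510 nm; GI50 from [(Ti-Tz)/(C-Tz)]x100 = 50.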

[2] = Growth inhibition of human PANC1 cells after 48 hrs by SRB assay; conditions: PANC-1, 48 h; how it was run: as §1
[3] = test system: HeLa; assay: Growth inhibition of human HeLa cells after 48 hrs by SRB assay; how it was run: as §1
[4] = test system: A549; assay: Growth inhibition of human A549 cells after 48 hrs by SRB assay; conditions: A549, 48 h; how it was run: as §1

Structure (SMILES)	GI50 [1] [µM]	GI50 [2] [µM]	GI50 [3] [µM]	GI50 [4] [µM]
c1ccc2cc(-c3nc4ncccn4c3CN3CCN(Cc4c(-c5ccc6ccccc6c5)nc5ncccn45)CC3)ccc2c1	31.6	79.4	12.6	
Cc1ccn2c(CN3CCOCC3)c(-c3ccc(Cl)cc3)nc2n1	0.32	1.17	0.16	2.57
c1ccc(-c2nc3ncccn3c2CN2CCN(Cc3c(-c4ccccc4)nc4ncccn34)CC2)cc1	0.27	0.14	3.24	
c1csc(-c2nc3ncccn3c2CN2CCCC2)c1	0.2	0.68	0.24	0.18
Cc1ccn2c(CN3CCCCC3)c(C(C)(C)C)nc2n1	0.35	0.96	0.45	7.39
Cc1ccn2c(CN3CCN(Cc4c(C(C)(C)C)nc5nc(C)ccn45)CC3)c(C(C)(C)C)nc2n1	25.7	1.4	14.5	
CN(Cc1c(-c2ccccc2)nc2ncccn12)c1ccccc1	0.32	5.76	3.12	5.19
Cc1ccn2c(CN3CCCC3)c(-c3ccccc3)nc2n1	4.83	0.15	0.18	4.15
COc1cc(OC)n2c(CN3CCN(Cc4c(-c5ccccc5)nc5nc(OC)cc(OC)n45)CC3)c(-c3ccccc3)nc2n1	0.12	0.51	9.32	
COc1cccc2c1C(=O)c1c(O)c3c(c(O)c1C2=O)C[C@@](O)(C(=O)CO)C[C@@H]3O[C@H]1C[C@H](N)[C@H](O)[C@H](C)O1 [DOXORUBICIN]	0.01	0.01	0.031	< 0.01
c1ccc(-c2nc3ncccn3c2CN2CCNCC2)cc1	26.7	9.4	0.72	
Clc1ccc(-c2nc3ncccn3c2CN2CCN(Cc3c(-c4ccc(Cl)cc4Cl)nc4ncccn34)CC2)c(Cl)c1	0.21	27.7	2.72	
Cc1ccn2c(CN3CCN(Cc4c(-c5ccccc5)nc5nc(C)ccn45)CC3)c(-c3ccccc3)nc2n1	15.9	0.6	12.7	
Oc1ccc(-c2nc3ncccn3c2CN2CCCCC2)cc1	7.23	0.2	4.03	6.89
Cc1ccccc1-c1nc2ncccn2c1CN1CCN(Cc2c(-c3ccccc3C)nc3ncccn23)CC1	< 0.01	0.12	0.48	
c1csc(-c2nc3ncccn3c2CN2CCN(Cc3c(-c4cccs4)nc4ncccn34)CC2)c1	7.1	3.7	0.93	
CN1CCN(Cc2c(-c3ccccc3)nc3ncccn23)CC1	< 0.01	0.35	0.93	
CC(C)(C)c1nc2ncccn2c1CN1CCN(Cc2c(C(C)(C)C)nc3ncccn23)CC1	1.1	3.9	2.4	
Clc1ccc(-c2nc3ncccn3c2CN2CCN(Cc3c(-c4ccc(Cl)cc4)nc4ncccn34)CC2)cc1	4.7	0.24	25.6	
Brc1ccc(-c2nc3ncccn3c2CN2CCN(Cc3c(-c4ccc(Br)cc4)nc4ncccn34)CC2)cc1	1	0.06	0.89	
Cc1ccc(-c2nc3ncccn3c2CN2CCN(Cc3c(-c4ccc(C)cc4)nc4ncccn34)CC2)cc1	2.3	0.38	2.8	
Cc1ccn2c(CN3CCCCC3)c(-c3ccccc3)nc2n1	0.03	0.02	1.71	4.04
c1ccc(-c2nc3ncccn3c2CN2CCOCC2)cc1	1.41	0.77	1.67	0.21
c1ccc(-c2nc3ncccn3c2CN2CCCCC2)cc1	0.03	1.31	2.28	0.26
c1ccc(-c2nc3ncccn3c2CN2CCCC2)cc1	0.07	0.06	0.07	0.05
Cc1ccn2c(CN3CCOCC3)c(-c3ccccc3)nc2n1	1.43	1.83	0.85	1.09
Cc1ccc(S(=O)(=O)N2CCN(Cc3c(-c4ccccc4)nc4ncccn34)CC2)cc1	12.9	0.11	4.5	
Cc1ccn2c(CN3CCCC3)c(-c3ccc(O)cc3)nc2n1	1.2	7.28	4.76	2.48
CC(C)(C)c1nc2ncccn2c1CN1CCCCC1	1.49	4.51	0.03	0.33
